The list is not random: actives were taken first. Their share in the collection is about 3.5%.
RGS4 pot: potentiators or activators of RGS4; HEK293 M3R/inducible RGS4, carbachol calcium flux Fluo4; active compounds read low; B-score at 10 µM; 310,000 compounds, 0.92% hits;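 active = B-score of the integrated calcium signal more than 4 SD below the library mean, with starting fluorescence not abnormally high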;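 also: negative B-score means reduced calcium response which marks RGS4 activation or potentiation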
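Test system: HEK293 cells with stable M3R and inducible RGS4; also added: carbachol at ECmax as muscarinic agonist stimulus; schedule: dye loading 30 min 37 °C, buffer rest 30 min RT; technique: kinetic calcium fluorescence imaging with Fluo4-AM dye, 2 µM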
MrgX1 antag: antagonists of human MrgX1 receptor; MRGX1-HEK293 calcium flux, Fluo-4, BAM8-22 antagonism; active compounds read low; Q96LB2; 310,000 compounds, 1.3% hits; B-score at 10 µM; AID 588676;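 active = calcium-response B-score plate-corrected more than 3 library SD below zero, starting fluorescence within 5 deviations, no agonist response on first addition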;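 also: peak minus trough fluorescence over baseline after final BAM8-22 challenge near maximal dose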
Target sequence (Q96LB2 whole entry, looked up): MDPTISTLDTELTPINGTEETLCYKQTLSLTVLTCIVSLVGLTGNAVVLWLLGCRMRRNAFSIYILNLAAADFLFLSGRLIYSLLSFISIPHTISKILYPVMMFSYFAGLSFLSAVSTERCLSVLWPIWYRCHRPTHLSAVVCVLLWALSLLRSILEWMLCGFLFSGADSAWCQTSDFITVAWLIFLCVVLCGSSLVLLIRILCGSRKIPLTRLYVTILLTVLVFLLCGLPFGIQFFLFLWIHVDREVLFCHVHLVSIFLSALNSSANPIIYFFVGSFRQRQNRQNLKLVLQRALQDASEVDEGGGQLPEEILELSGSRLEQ
RGS4 inh: human RGS4 inhibition; P49798; HEK293 M3R/RGS4 inducible, Fluo-4 calcium flux; active compounds read high; triggered by carbachol at its EC20; B-score at 10 µM; 310,000 compounds, 0.45% hits;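 active = B-score, a plate-corrected calcium signal, over three deviations above library mean, with baseline fluorescence within five deviations of library mean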;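 also: RGS4 expression induced by doxycycline in cells with stable M3 receptor; B-score is computed from the integrated fluorescence ratio over baseline after carbachol; higher B-score means a larger calcium signal and so more RGS4 inhibition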
Target sequence (P49798 whole entry, looked up): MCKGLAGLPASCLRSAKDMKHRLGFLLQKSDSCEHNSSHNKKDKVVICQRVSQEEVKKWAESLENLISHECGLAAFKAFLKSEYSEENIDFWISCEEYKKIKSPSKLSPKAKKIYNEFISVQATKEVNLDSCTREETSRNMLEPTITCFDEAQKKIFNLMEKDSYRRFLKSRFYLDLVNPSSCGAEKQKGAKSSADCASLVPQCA
MrgX1 ag: agonists of human MrgX1 receptor | B-score at 10 µM | 310,000 compounds, 0.44% hits | Q96LB2 | MrgX1-HEK293 cells, Fluo-4 calcium fluorescence, agonist mode; active compounds read high;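 active = calcium response B-score plate-corrected fluorescence ratio at least 3 library SD, with starting fluorescence B-score inside 5 SD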
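Material: MrgX1-expressing HEK293 cells; input: 15,000 cells per well; doses: test compound given as first of three sequential additions; schedule: overnight plating before 1 h dye loading; technique: Fluo-4 NW calcium-flux fluorescence, kinetic read; evaluation: baseline-normalised fluorescence change ratio, B-scored; control set: plate-wise positive and negative controls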
MrgX1 PAM: human MrgX1 positive allosteric modulation, primary screen; MrgX1-HEK293, Fluo-4 calcium flux, FDSS; active compounds read high; 310,000 compounds, 0.63% hits; Q96LB2; B-score at 10 µM;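 active = plate-corrected calcium response at least 3 library SD above typical, normal starting fluorescence, not activating the receptor alone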;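 also: compound read alongside a low EC10 to EC30 dose of BAM8-22 agonist; peak minus trough fluorescence over baseline measured at the second addition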
RGS4 inh valid: RGS4 inhibitor validation. shares compounds with RGS4 inh. HEK293 M3R/RGS4, carbachol calcium Fluo-4 fluorescence; carbachol added at its EC20; 0 = buffer wells, 100 = carbachol control. calcium response, % at 10 µM. 1,700 compounds, 65% hits. AID 492999;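 active = duplicate-averaged calcium response above the buffer-only control mean plus 5 SD of those controls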;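 also: integrated fluorescence ratio F max minus min over baseline F0; higher response in RGS4-induced cells means RGS4 inhibition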
RGS4 uninduced: counter-screen for RGS4 inhibitors: effect in non-induced cells | shares compounds with RGS4 inh | HEK293 M3R non-induced, carbachol calcium Fluo-4; submaximal (EC20) carbachol stimulus; buffer wells 0%, carbachol control wells 100% | activity (percent), % at 10 µM | 1,900 compounds, 20% hits | AID 493000; call rule not given here;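 also: RGS4 induction absent so cells express M3R without RGS4; higher means more calcium signal and flags a non-specific hit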
M3R basal Ca ctr: second RGS4 inhibitor counter-screen in uninduced cells lacking carbachol | calcium response (agonist-mode artifact), % at 10 µM | shares compounds with RGS4 inh | 1,900 compounds, 22% hits | HEK293 M3R/RGS4 non-induced, Fluo-4 calcium, no carbachol; normalised: buffer wells 0%, carbachol wells 100%;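 active = duplicate-averaged calcium rise in uninduced cells above buffer wells' mean plus 5 SD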
Starred values were filed as active, the others as inactive; i = inactive; / = not tested or not shown.

SMILES	RGS4 pot	MrgX1 antag	RGS4 inh	MrgX1 ag	MrgX1 PAM	RGS4 inh valid	RGS4 uninduced	M3R basal Ca ctr
COc1ccc(OC)c(CN2CCN(C(=O)c3cccc(S(=O)(=O)Nc4ccc(C)cc4)c3)CC2)c1	i	i	i	i	i	/	/	/
Cc1cccn2c(=O)c(C(=O)NCCCN3CC(C)CC(C)C3)c(O)nc12 (configuration not stated)	i	i	i	i	i	/	/	/
CN(C)C1(CNC(=O)Nc2ccccc2)CCCCC1	i	i	4.7*	i	i	i	i	i
COc1cc2c(cc1NC(=S)Nc1cccc3ccccc13)oc1ccccc12	i	i	i	i	i	/	/	/
Cc1ccccc1OCC(=O)N1CCc2ccccc2C1	i	i	i	i	i	/	/	/
O=C(c1cc(COc2cccc(C(F)(F)F)c2)on1)N1CCC(Oc2cccnc2)CC1	i	i	i	i	i	/	/	/
C/C(=N\N=C(/N)SC1CC(=O)N(c2ccccc2)C1=O)c1cccs1 (configuration not stated)	i	i	i	i	i	/	i	i
CCOc1ccc2cc(/C=C/C(=O)c3ccco3)c(Cl)nc2c1	i	i	i	i	i	i	i	40%*
N#Cc1ccc(/C=C/C(=O)c2cccnc2)cc1	i	i	19*	i	i	46%*	i	i
O=C(CNc1ccc(Br)cc1)c1ccc(O)cc1	i	i	9.6*	i	i	22%*	i	i
Cc1ccc(S(=O)(=O)N2[C@@H](c3ccc(F)cc3)C(C(=O)O)=CC[C@H]2c2cccc(C)c2)cc1	/	i	/	i	i	/	/	/
COc1cc2c(cc1OC)-c1cc(Nc3ccc(C)cc3)nc(=O)n1CC2	i	i	i	i	i	/	i	i
Cn1c(SCC(=O)N2CCCC2)nnc1-c1cnccn1	i	i	i	i	i	/	/	/
CC(Oc1cccc2cccnc12)C(=O)N/N=C/c1ccccc1 (configuration not stated)	i	i	i	i	i	/	/	/
COc1ccc(OC)c(CNC(=O)C(C)n2nc(C)c3c(C)n(-c4ccccc4)nc3c2=O)c1 (configuration not stated)	i	i	i	i	i	/	/	/
COc1ccc(NC(=O)CCCN2C(=O)C3CC=CCC3C2=O)cc1 (configuration not stated)	i	i	i	i	i	/	/	/
CC1CC(NC(=O)c2c(O)nc3sccn3c2=O)CC(C)(C)C1 (configuration not stated)	i	i	14*	i	i	22%*	48%*	i
Nc1nc(Nc2cccc(Cl)c2)nc(NCc2ccco2)c1[N+](=O)[O-]	i	i	17*	i	i	11%*	i	i
CC(Sc1nc2c(c(=O)[nH]1)CCCC2)C(=O)Nc1ccccc1C#N (configuration not stated)	i	i	i	i	i	/	/	/
Cc1ccc(C)c(C2C(C#N)=C(N)Oc3cc(C)oc(=O)c32)c1 (configuration not stated)	i	i	i	i	i	/	/	/
COc1ccc(-c2csc(Nc3ccc(S(=O)(=O)Nc4cc(OC)nc(OC)n4)cc3)n2)cc1	i	i	5.7*	i	i	18%*	i	i
COc1ccc(C(=O)N(C)Cc2ccon2)cc1OC1CCN(C(C)C)CC1	i	i	i	i	i	/	/	/
Cc1ccc(/C=C/C(=O)c2ccccc(=O)c2O)c(C)c1	i	i	i	i	i	/	i	34%*
CCOc1cc(CNc2ccc(N3CCCC3)cc2)cc(Cl)c1OC	i	i	5.1*	i	i	14%*	i	i
COc1ccccc1CC(NC(C)=O)C(=O)NC1CCN(S(=O)(=O)c2ccccc2)CC1 (configuration not stated)	i	/	5.7*	/	/	i	i	i
SMILES	RGS4 pot	MrgX1 antag	RGS4 inh	MrgX1 ag	MrgX1 PAM	RGS4 inh valid	RGS4 uninduced	M3R basal Ca ctr
Cc1nn2c(-c3ccc(F)cc3)ccnc2c1Br	i	i	i	i	i	/	i	i
CCOC(=O)c1c(/N=C/c2ccc(C)cc2O)sc2c1CCC2	i	i	i	i	i	/	/	/
CCc1nnc(NC(=O)CSc2nc3cccnc3n2C2CCCCC2)s1	i	i	i	i	i	/	/	/
CC(C)(C)OC(=O)N1CCC(c2cc(-c3cccs3)n[nH]2)CC1	i	i	5*	i	i	17%*	i	i
C/C(=N\N=C(/N)SC1CC(=O)N(c2ccc(Cl)cc2)C1=O)c1cccs1 (configuration not stated)	i	i	8.7*	i	i	5.0%*	40%*	i
CC(=O)/C(=N/Nc1cccc(C)c1)N1CCOCC1	i	i	18*	i	i	10%*	58%*	i
O=c1nc(N2CCCCC2)nc(Nc2ccccc2)[nH]1	i	i	i	i	i	i	i	i
CC1=NN(Cc2ccccc2)C(=O)C1C(c1ccc(Cl)cc1)C(C#N)C#N (configuration not stated)	i	i	i	i	i	i	i	7.0%*
CCOC(=O)c1c(NC(=O)COc2cccc3c2CCN(C)C3=O)sc2c1CCC2	i	i	i	i	i	/	/	/
COc1cc(/C=C2\SC(=S)N(NC(=O)c3ccccc3OC)C2=O)ccc1O	i	i	i	i	i	/	/	/
N#Cc1c(N2CCOCC2)nc(-c2ccco2)c2c1CCCC2	i	i	i	i	i	i	i	i
O=C(CCNS(=O)(=O)c1ccccc1)OCC(=O)c1ccc(Br)cc1	i	i	i	i	i	/	/	/
Cc1ccccc1NC(=O)C(=O)c1cn(C)c2ccccc12	i	i	i	i	i	/	/	/

Screening data deposited in PubChem BioAssay by Johns Hopkins Ion Channel Center.
